Results published in ChEMBL document CHEMBL1806371, “Selenocyanates and diselenides: a new class of potent antileishmanial agents” (Eur J Med Chem, 2011).
Active and inactive are the calls of the source. No cut-off for these calls is given here.

What was measured:
Leishmania infantum [1] = assay: Antileishmanial activity against Leishmania infantum MCAN/ES/89/IPZ229/1/89 amastigotes after 24 hrs by microscopy; assay type: functional, organism-based; conditions: MCAN/ES/89/IPZ229/1/89, 24 h
Summary of the method: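 Axenic L. infantum amastigotes (M199, 10% FCS, pH 5.4, 37 °C) treated in log phase at 1×10^6 parasites/mL for 24 h. Living cells counted by flow cytometry with propidium iodide exclusion, with microscopic observation by phase contrast or fluorescence. At least three independent experiments.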

Leishmania infantum [2] = assay: Antileishmanial activity against Leishmania infantum MCAN/ES/89/IPZ229/1/89 promastigotes assessed as growth inhibition at 25 uM after 24 hrs; assay type: functional
Summary of the method: (§1)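 Log-phase L. infantum promastigotes (RPMI-1640, 10% FCS, 25 mM HEPES, pH 7.2, 26 °C) treated at 2×10^6 parasites/mL for 24 h. Screening used 25, 12.5 and 6.25 μM to give percent growth inhibition. Living cells measured by flow cytometry with propidium iodide exclusion. At least three independent experiments.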

[3] = Selectivity ratio, ratio of IC50 for human THP1 cells to IC50 for Leishmania infantum MCAN/ES/89/IPZ229/1/89 amastigotes; assay type: ADME, cell-based; conditions: THP-1 cells, read-out: Ratio IC50
Summary of the method: (§2)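 Selectivity index is IC50 against Jurkat or THP-1 cells divided by IC50 against L. infantum amastigotes. Host cells were treated in log phase at 4×10^5 cells/mL for 24 h at 37 °C, 5% CO2, at 0.08, 0.4, 2.0, 10.0 and 50.0 μM. Viability was measured by flow cytometry with propidium iodide exclusion.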

Leishmania infantum [4] = assay: Antileishmanial activity against Leishmania infantum MCAN/ES/89/IPZ229/1/89 promastigotes after 24 hrs […]; assay type: functional, organism-based; conditions: MCAN/ES/89/IPZ229/1/89, 24 h; summary of the method: as §1
[5] = Selectivity ratio, ratio of IC50 for human Jurkat cells to IC50 for Leishmania infantum MCAN/ES/89/IPZ229/1/89 amastigotes; assay type: ADME, cell-based; conditions: read-out: Ratio IC50; summary of the method: as §2
Leishmania infantum [6] = assay: Antileishmanial activity against Leishmania infantum MCAN/ES/89/IPZ229/1/89 promastigotes assessed as growth inhibition at 6.25 uM after 24 hrs; assay type: functional; summary of the method: as §1
Jurkat = assay: Cytotoxicity against human Jurkat cells assessed as live cells in neubauer chamber after 24 hrs by trypan blue assay; assay type: cell-based
THP-1 = assay: Cytotoxicity against human THP1 cells assessed as live cells in neubauer chamber after 24 hrs by trypan blue assay; assay type: cell-based; conditions: THP-1, 24 h
Leishmania infantum [7] = assay: Antileishmanial activity against Leishmania infantum MCAN/ES/89/IPZ229/1/89 promastigotes assessed as growth inhibition at 12.5 uM after 24 hrs; assay type: functional; summary of the method: as §1
Leishmania infantum [8] = assay: Ratio of edelfosine IC50 to compound IC50 for Leishmania infantum MCAN/ES/89/IPZ229/1/89 amastigotes; assay type: functional
Leishmania infantum [9] = assay: Ratio of miltefosine IC50 to compound IC50 for Leishmania infantum MCAN/ES/89/IPZ229/1/89 amastigotes; assay type: functional

Row | SMILES | IC50 (Leishmania infantum [1]) [µM] | GI (Leishmania infantum [2]) [%] | selectivity ratio [3] | IC50 (Leishmania infantum [4]) [µM] | selectivity ratio [5] | GI (Leishmania infantum [6]) [%] | IC50 (Jurkat) [µM] | IC50 (THP-1) [µM] | GI (Leishmania infantum [7]) [%] | growth inhibition (GI) (Leishmania infantum [6]) | growth inhibition (GI) (Leishmania infantum [2]) | growth inhibition (GI) (Leishmania infantum [7]) | Ratio IC50 (Leishmania infantum [8]) | Ratio IC50 (Leishmania infantum [9])
1 | Cc1ccc(C[Se]C#N)cc1 | 3.33 | 98.6 | 7 | 11.8 | 4 | 52.8 | 14.4 | 24 | 82.8 | – | – | – | – | –
2 | N#C[Se]Cc1cccc(C#N)c1 | 0.53 | 93 | 14 | 6.06 | 16 | 42.2 | 8.71 | 7.6 | 71.2 | – | – | – | – | –
3 | Brc1ccc(C[Se][Se]Cc2ccc(Br)cc2)cc1 | – | 12.2 | – | – | – | – | – | – | 1.9 | inactive | – | – | – | –
4 | N#C[Se]c1ccc(N)c(C(=O)O)c1 | – | – | – | – | – | – | – | – | – | – | inactive | – | – | –
5 | N#C[Se]Cc1cccc([N+](=O)[O-])c1 | 0.57 | 97 | 16 | 4.18 | 21 | 47.2 | 12.2 | 9.32 | 80.5 | – | – | – | – | –
6 | Cc1ccc(C[Se][Se]Cc2ccc(C)cc2)cc1 | – | 2.5 | – | – | – | – | – | – | – | inactive | – | inactive | – | –
7 | N#C[Se]Cc1ccc2ccccc2c1 | 3.72 | 91.5 | 5 | 11.2 | 4 | 37.1 | 14 | 16.8 | 81.1 | – | – | – | – | –
8 | CC(=O)Nc1ccc([Se][Se]c2ccc(NC(C)=O)c(C(=O)O)c2)cc1C(=O)O | – | – | – | – | – | – | – | – | – | – | inactive | – | – | –
9 | N#C[Se]Cc1ccc(Br)cc1 | 7.95 | 97.1 | 4 | 11.6 | 2 | 49.2 | 12.7 | 28.9 | 80.8 | – | – | – | – | –
10 | Nc1ccc([Se][Se]c2ccc(N)c(C(=O)O)c2)cc1C(=O)O | – | – | – | – | – | – | – | – | – | – | inactive | – | – | –
11 | COc1ccc(C[Se][Se]Cc2ccc(OC)cc2)cc1 | – | 31.7 | – | – | – | 0.5 | – | – | 9.9 | – | – | – | – | –
12 | N#C[Se]c1ccc(N)cc1 | 9.29 | 76.3 | > 5 | 11.2 | 5 | 14.4 | 43.8 | > 50 | 38.2 | – | – | – | – | –
13 | CSc1ccc(C[Se]C#N)cc1 | 3.02 | 97.2 | 6 | 11.6 | 2 | 77.3 | 5.07 | 17 | 92.9 | – | – | – | – | –
14 | N#C[Se]Cc1ccccc1[N+](=O)[O-] | 0.34 | 98.6 | 21 | 3.32 | 38 | 74 | 12.9 | 7.1 | 89.8 | – | – | – | 2.4 | 8.3
15 | N#C[Se]Cc1ccc(C#N)cc1 | 0.55 | 97 | 15 | 4.14 | 24 | 51.5 | 13.4 | 7.97 | 80.4 | – | – | – | – | –
16 | N#Cc1ccccc1C[Se][Se]Cc1ccccc1C#N | – | 31.5 | – | – | – | 7.3 | – | – | 16.5 | – | – | – | – | –
17 | O=[N+]([O-])c1cccc(C[Se][Se]Cc2cccc([N+](=O)[O-])c2)c1 | – | 41.2 | – | – | – | 18.1 | – | – | 29.4 | – | – | – | – | –
18 | CN(C)c1ccc([Se]C#N)cc1 | 2.79 | 97.3 | 16 | 9.24 | 10 | 54.4 | 29.3 | 44.7 | 86.7 | – | – | – | – | –
